Bioassay records from PubChem.
Compounds with a hit are over-represented: about 3.7% of the library has one in this group of screens.
KCNQ1 inh: human KCNQ1 channel inhibition | hit rate 1.3% among 310,000 | P51787 | B-score at 10 µM | CHO-K1 KCNQ1, FluxOR thallium flux fluorescence; stronger effect = higher value | AID 2642;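 active = compounds whose thallium flux B-score, printed positive for inhibition, exceeds three library SD while starting fluorescence stays within three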;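 note: channel opened by potassium depolarization with thallium stimulus after 20 min compound exposure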
KCNK9 block: blocks the human KCNK9 two-pore domain potassium channel | HEK293 KCNK9, FluxOR thallium flux fluorescence; stronger effect = lower value | B-score at 10 µM | hit rate 1.2% among 310,000 | AID 488922;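 active = ratio B-score over 3 SD below the library mean, with starting fluorescence within 5 SD of its mean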;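 note: negative B-score means less thallium flux so channel inhibition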
KCNQ1 act: potentiators or activators of human KCNQ1 potassium channel. B-score at 10 µM. CHO-K1 KCNQ1, thallium flux FluxOR fluorescence; stronger effect = higher value. P51787. AID 2648. hit rate 0.35% among 310,000;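 active = fluorescence ratio B-score, a plate-corrected score, at least three library SD, with initial intensity B-score within 5 SD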
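Schedule – 37 °C overnight plating, 90-min dark dye load, 20-min compound pretreatment · System – stable KCNQ1 CHO-K1 line · Probe or stimulus – thallium- and potassium-containing depolarizing buffer · Measured by – kinetic FluxOR fluorescence, 10 s baseline plus 110 s post-stimulus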
hERG rescue: shields human hERG channel from block by proarrhythmic agents; Q12809; CHO-hERG, FluxOR thallium flux, dofetilide IC70 present; activation (rescue from dofetilide block), less the hit threshold, % at 10 µM; hit rate 0.51% among 310,000; AID 1511;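 active = activation above the mean of controls blocked by dofetilide plus 5 SD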;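 note: thallium influx through hERG after potassium depolarization seen as dye fluorescence rise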
Target sequence (Q12809 whole entry, looked up): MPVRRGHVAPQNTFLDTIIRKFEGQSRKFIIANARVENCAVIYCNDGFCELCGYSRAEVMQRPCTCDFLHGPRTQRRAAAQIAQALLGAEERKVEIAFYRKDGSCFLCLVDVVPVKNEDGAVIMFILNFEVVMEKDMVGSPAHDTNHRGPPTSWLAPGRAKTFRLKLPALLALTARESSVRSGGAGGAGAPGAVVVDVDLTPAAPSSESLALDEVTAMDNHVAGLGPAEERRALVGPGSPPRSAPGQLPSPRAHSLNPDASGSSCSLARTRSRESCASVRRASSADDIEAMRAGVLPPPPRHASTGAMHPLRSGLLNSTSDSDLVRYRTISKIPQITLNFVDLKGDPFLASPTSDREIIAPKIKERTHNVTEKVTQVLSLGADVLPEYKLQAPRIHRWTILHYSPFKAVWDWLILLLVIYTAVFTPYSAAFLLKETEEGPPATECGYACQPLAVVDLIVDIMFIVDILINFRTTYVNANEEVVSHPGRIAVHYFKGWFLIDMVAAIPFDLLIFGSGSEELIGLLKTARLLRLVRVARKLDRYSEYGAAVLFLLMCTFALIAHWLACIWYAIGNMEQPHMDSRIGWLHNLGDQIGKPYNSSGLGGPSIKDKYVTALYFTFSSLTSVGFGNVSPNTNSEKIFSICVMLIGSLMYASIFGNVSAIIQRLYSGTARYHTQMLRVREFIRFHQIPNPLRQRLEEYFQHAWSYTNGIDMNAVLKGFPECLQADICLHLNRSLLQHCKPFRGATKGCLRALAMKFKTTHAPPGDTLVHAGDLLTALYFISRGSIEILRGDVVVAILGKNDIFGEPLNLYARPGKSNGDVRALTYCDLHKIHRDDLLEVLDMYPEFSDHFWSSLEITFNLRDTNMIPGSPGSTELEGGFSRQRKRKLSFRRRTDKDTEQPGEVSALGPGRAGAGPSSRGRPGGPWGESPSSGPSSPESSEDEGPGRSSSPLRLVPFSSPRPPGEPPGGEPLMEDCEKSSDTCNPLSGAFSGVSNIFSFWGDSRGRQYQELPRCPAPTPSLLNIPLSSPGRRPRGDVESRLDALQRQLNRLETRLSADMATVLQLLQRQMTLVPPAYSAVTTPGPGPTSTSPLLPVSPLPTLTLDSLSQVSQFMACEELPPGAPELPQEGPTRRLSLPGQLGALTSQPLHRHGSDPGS
Kir21 inh: inhibitors of mouse Kir2.1 inward-rectifier potassium channel; P35561; HEK293-Kir2.1, FluxOR thallium flux fluorescence; stronger effect = lower value; B-score at 10 µM; hit rate 0.85% among 310,000;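 active = fluorescence ratio B-score at or below minus 3 SD of library scores, with starting-brightness B-score within 2 SD, cut at about -4.2 in these data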;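 note: channel flux triggered by added potassium and thallium sulfate stimulus; B-score of peak minus minimum fluorescence over baseline after thallium stimulus; more negative B-score means stronger Kir2.1 block with less thallium influx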
KCNK3 inh: human KCNK3 channel inhibition, primary screen | hit rate 0.84% among 340,000 | CHO-KCNK3 thallium flux, FluxOR fluorescence; stronger effect = lower value | O14649 | B-score at 10 µM | AID 602410;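 active = B-score under library mean minus 4 SD, starting fluorescence ratio at most library mean plus 5 SD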;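 note: more negative B-score means stronger inhibition of thallium flux through KCNK3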
The depositor's hits bear a star; i = inactive; . = not tested or not shown.

SMILES | KCNQ1 inh | KCNK9 block | KCNQ1 act | hERG rescue | Kir21 inh | KCNK3 inh
CN(Cc1c(F)cccc1Cl)C(=O)c1ccc(NC(=O)CC2SC(N3CCCC3)=NC2=O)cc1 (stereo unspecified) | i | i | i | -14 | -0.06 | i
CCOC(=O)C(=CNc1cccnc1Oc1ccc(C)c2c1CCC2)C(=O)OCC | i | -7.2* | i | -8 | -2.1 | i
Cc1noc(C)c1CSc1nnc2scc(-c3ccccc3)n12 | i | i | i | -7 | -5.2* | i
O=C(O)c1cc2c(ccc3ccccc32)o1 | i | i | i | -5 | 1.7 | i
O=C(NCC(=O)N1CCOCC1)c1ccc(Cl)c(Cl)c1 | . | . | . | . | . | i
Cc1ccc(Cn2ccc(NC(=O)c3noc4c3CCc3ccccc3-4)n2)cc1 | i | i | i | -6 | 0.27 | i
CCN(CC)CCCNc1nc2cc(OC)c(OC)cc2c2nc(-c3cccnc3)nn12 | 11* | i | i | -7 | 0.03 | i
CCCCCn1nc(C(=O)N2CCc3ccccc32)c2ccccc2c1=O | . | . | . | . | . | -10*
CC(Sc1ccc(S(=O)(=O)N2CCCCCC2)cn1)C(N)=O (stereo unspecified) | . | . | . | . | . | i
CC1SCC(NC(=O)c2ccccc2Cl)CS1 (stereo unspecified) | i | i | i | -8 | -0.47 | i
CSc1nc(Nc2ccc(Cl)cc2)c(C#N)c(=O)[nH]1 | i | i | i | -2 | 1.1 | i
O=S(=O)(Nc1ccccc1N1CCOCC1)c1ccccc1C(F)(F)F | . | . | . | . | . | -10*
COC(=O)C(CC(C)C)NC(=O)c1ccc([N+](=O)[O-])c(C)c1 (stereo unspecified) | i | i | i | 4.6* | -0.55 | i
COc1ccc(NC(C)=O)cc1CNC(=O)COc1ccccc1C(=O)Nc1cccc(C)c1C | i | i | i | -8 | 0.02 | i
COc1ccc(C2c3[nH]c4ccccc4c3CCN2C(=O)Cc2nonc2C)c(F)c1 (stereo unspecified) | i | i | i | -15 | -1.2 | i
O=C(Nc1ccccc1N1CCN(c2ccc(F)cc2)CC1)C1CCCCC1 | i | -6.7* | i | -7 | 0.84 | i
O=C1c2[nH]nc(-c3ccccc3O)c2C(c2ccc(F)cc2)N1Cc1ccco1 (stereo unspecified) | 6* | i | i | -21 | -0.32 | i
COc1ccccc1-n1cnc2sc(C)c(C)c2c1=O | i | i | i | 6.0* | 1.2 | i
COc1ccc(Br)cc1/C=C/C(=O)Nc1ccc2ccccc2c1 | i | i | i | -10 | 0.24 | i
CCCc1ccc(C2C3=C(CC(C)(C)CC3=O)NC3=C2C(=O)c2ccccc23)cc1 (stereo unspecified) | 9* | i | i | -9 | -2.1 | i
CCOC(=O)c1[nH]ncc1CN1CCC(Cc2cccc(OC)c2)(C(=O)OCC)CC1 | i | i | i | -7 | 0.27 | i
COC(=O)CN(c1nc(C)c(Br)c(OC)n1)S(=O)(=O)c1ccccc1 | i | i | i | -9 | -5.5* | i
CCNC(=S)N=Nc1c(O)n(Cc2ccc(Cl)cc2)c2ccccc12 | i | i | 18* | 1 | 0.27 | i
Cc1ccc(S(=O)(=O)Nc2cc(Cl)c(O)cc2C)cc1 | i | i | i | -15 | -5.6* | i
CC(C)=CCc1cc2c(=O)c3c(O)c4c(cc3oc2c(O)c1O)OC(C)C4(C)C (stereo unspecified) | 6* | i | i | -25 | 0.85 | .
SMILES | KCNQ1 inh | KCNK9 block | KCNQ1 act | hERG rescue | Kir21 inh | KCNK3 inh
COc1ccc(S(=O)(=O)N(C)CC(=O)NCCCN2CCOCC2)cc1C | . | . | . | . | . | i
Cc1onc(-c2ccccc2)c1C(=O)Nc1nc(-c2cc(F)ccc2F)cs1 | i | i | i | -19 | -0.85 | i
N#C/C(=C/c1ccc(N2CCOCC2)o1)C(=O)Nc1ccccc1 | i | -6.6* | i | -34 | -3.7 | i
O=C(NC(Cc1ccccc1)c1ccc2c(c1)OCCCO2)c1ccccc1F (stereo unspecified) | i | i | i | -9 | 0.58 | i
CCOC(=O)C1CCN(C(=O)CCc2nnc3ccc(N4CCC(C)CC4)nn23)CC1 | i | i | i | -8 | -0.83 | i
CC(Sc1nnc(C2CC2)n1C1CC1)C(=O)N(C)C1(C#N)CCCCC1 (stereo unspecified) | . | . | . | . | . | i
O=C(COC(=O)COc1ccccc1)NCCC1=CCCCC1 | . | . | . | . | . | i
O=C1CC2(CCN(C(=O)C(=O)c3c[nH]c4ccccc34)CC2)Oc2ccccc21 | i | i | i | -10 | -0.56 | i
CCC[C@@H](CN[C@@H](CNC)C(C)C)NCCCCc1ccccc1 | i | i | i | -6 | -2.2 | i
COc1ccc(N(CC(O)CN2CCOCC2)S(=O)(=O)c2ccccc2)cc1 (stereo unspecified) | i | i | i | -3 | -0.1 | i
Cc1ccc2nc(NCCO)nc(-c3ccccc3)c2c1 | i | i | i | -13 | -1.1 | i
Cc1ccc(-n2c(C)cc(C(=O)Cn3nc(C(=O)O)c4ccccc4c3=O)c2C)cc1 | i | i | i | -6 | -2.6 | i
CNC[C@@H](Cc1ccccc1)NC[C@@H](CC1CCCCC1)NCCCc1ccccc1 | 7* | -8.1* | i | -25 | -11* | i
Cc1cnnn1-c1ccc(C(=O)CCl)cc1 | 6* | i | i | -24 | 0.47 | i
COc1ccc(-c2csc(NC(=S)NC(=O)c3ccco3)n2)cc1 | i | i | 8* | -3 | 1.4 | i
COc1ccc(/C=N/NC(=O)c2cc(-c3ccc(C)cc3C)nc3ccccc23)cc1COC(C)=O | i | i | i | -7 | -0.01 | -8.8*
CSc1ccc(CN2CCCC(CO)(Cc3ccccc3)C2)cc1 (stereo unspecified) | i | i | i | -14 | -4.5* | i
COc1ccc(NC(=O)CN2CCOCC2)cc1 | i | i | i | 7.0* | 1.8 | i
Cc1cc(C)n(-c2ccc(C(=O)NCC(c3ccco3)N3CCCC3)cc2)n1 (stereo unspecified) | . | . | . | . | . | i
COc1ccc(C(C)(C)C)cc1NC(=O)COC(=O)CN1C(=O)NC2(CCCCC2C)C1=O (stereo unspecified) | . | . | . | . | . | i
COc1cc(/C=C2\SC(=O)N(c3ccccc3Cl)C2=O)cc([N+](=O)[O-])c1O | 10* | i | i | -11 | 1.5 | i
CCN1CCN(CCOc2ccccc2-c2ccccc2)CC1 | i | i | i | -5 | -5.3* | i
Cn1nc(-c2ccc(Cl)cc2)c2cc(C(=O)N3CCN(c4ccccn4)CC3)sc21 | i | i | i | -6 | 0.11 | -13*
O=C(COc1ccc(Cl)cc1)NCCSCc1cccc(Cl)c1 | 6* | i | i | -1 | -1.6 | i
